In ChEMBL document CHEMBL5058577, “EUbOPEN Chemogenomics Library 2 (Multiplex)” (2022):

Test system: Fibroblast
Test: Multiplex assay against human fibroblast
Format: toxicity, cell-based
Outline: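 Phenotypes for tubulin, mitochondrial mass and membrane permeability are expressed as per cents of healthy-nucleus cells. Cells were stained live at seeding with Hoechst33342, BioTracker Green Microtubule Cytoskeleton Dye, MitoTracker Red and Annexin V Alexa Fluor 680, then imaged after compound addition on a CQ1 microscope at 37°C and 5% CO2. Machine-learning gating in CellPathfinder separated Hoechst high-intensity objects from normal cells, divided normal cells by nuclear state (healthy, pyknosed, fragmented) and divided pyknosed cells into mitotic or apoptotic.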

[1] = 12 h, 1 µM, compound concentration 1 uM, replicate 1
[2] = 12 h, 1 µM, compound concentration 1 uM, replicate 2
[3] = 12 h, 10 µM, compound concentration 10 uM, replicate 1
[4] = 12 h, 10 µM, compound concentration 10 uM, replicate 2
[5] = 24 h, 1 µM, compound concentration 1 uM, replicate 1
[6] = 24 h, 1 µM, compound concentration 1 uM, replicate 2
[7] = 24 h, 10 µM, compound concentration 10 uM, replicate 1
[8] = 24 h, 10 µM, compound concentration 10 uM, replicate 2
[9] = 48 h, 1 µM, compound concentration 1 uM, replicate 1
[10] = 48 h, 1 µM, compound concentration 1 uM, replicate 2
[11] = 48 h, 10 µM, compound concentration 10 uM, replicate 1
[12] = 48 h, 10 µM, compound concentration 10 uM, replicate 2

N[C@](CC1c2ccccc2Oc2ccccc21)(C(=O)O)[C@H]1C[C@@H]1C(=O)O
Population Apoptotic (%) [1]: 44%
Population Fragmented Nuclei (%) [1]: 12%
Population Healthy Nuclei (%) [1]: 73%
Population Hoechst High Intensity Objects (%) [1]: 4%
Population Membrane Permeable-Phenotype (%) [1]: 0%
Population Mitochondria Different-Phenotype (%) [1]: 1%
Population Mitotic Cells (%) [1]: 56%
Population Normal (%) [1]: 95%
Population Pyknosed Nuclei (%) [1]: 13%
Population Tubulin-Different-Phenotype (%) [1]: 27%
Total Cell Count [1]: 189
Population Apoptotic (%) [2]: 58%
Population Fragmented Nuclei (%) [2]: 18%
Population Healthy Nuclei (%) [2]: 59%
Population Hoechst High Intensity Objects (%) [2]: 1%
Population Membrane Permeable-Phenotype (%) [2]: 7%
Population Mitotic Cells (%) [2]: 41%
Population Normal (%) [2]: 98%
Population Pyknosed Nuclei (%) [2]: 21%
Population Tubulin-Different-Phenotype (%) [2]: 37%
Total Cell Count [2]: 113
Population Apoptotic (%) [3]: 50%
Population Fragmented Nuclei (%) [3]: 13%
Population Healthy Nuclei (%) [3]: 66%
Population Hoechst High Intensity Objects (%) [3]: 1%
Population Membrane Permeable-Phenotype (%) [3]: 2%
Population Mitochondria Different-Phenotype (%) [3]: 2%
Population Mitotic Cells (%) [3]: 50%
Population Normal (%) [3]: 98%
Population Pyknosed Nuclei (%) [3]: 20%
Population Tubulin-Different-Phenotype (%) [3]: 22%
Total Cell Count [3]: 203
Population Apoptotic (%) [4]: 26%
Population Fragmented Nuclei (%) [4]: 20%
Population Healthy Nuclei (%) [4]: 59%
Population Hoechst High Intensity Objects (%) [4]: 7%
Population Membrane Permeable-Phenotype (%) [4]: 0%
Population Mitochondria Different-Phenotype (%) [4]: 7%
Population Mitotic Cells (%) [4]: 73%
Population Normal (%) [4]: 92%
Population Tubulin-Different-Phenotype (%) [4]: 33%
Total Cell Count [4]: 119
Population Apoptotic (%) [5]: 68%
Population Fragmented Nuclei (%) [5]: 12%
Population Healthy Nuclei (%) [5]: 73%
Population Hoechst High Intensity Objects (%) [5]: 2%
Population Membrane Permeable-Phenotype (%) [5]: 2%
Population Mitochondria Different-Phenotype (%) [5]: 2%
Population Mitotic Cells (%) [5]: 32%
Population Normal (%) [5]: 97%
Population Pyknosed Nuclei (%) [5]: 13%
Population Tubulin-Different-Phenotype (%) [5]: 25%
Total Cell Count [5]: 183
Population Apoptotic (%) [6]: 33%
Population Fragmented Nuclei (%) [6]: 27%
Population Healthy Nuclei (%) [6]: 49%
Population Hoechst High Intensity Objects (%) [6]: 4%
Population Membrane Permeable-Phenotype (%) [6]: 6%
Population Mitochondria Different-Phenotype (%) [6]: 1%
Population Mitotic Cells (%) [6]: 66%
Population Normal (%) [6]: 95%
Population Pyknosed Nuclei (%) [6]: 22%
Population Tubulin-Different-Phenotype (%) [6]: 44%
Total Cell Count [6]: 123
Population Apoptotic (%) [7]: 57%
Population Fragmented Nuclei (%) [7]: 10%
Population Healthy Nuclei (%) [7]: 68%
Population Hoechst High Intensity Objects (%) [7]: 1%
Population Membrane Permeable-Phenotype (%) [7]: 1%
Population Mitochondria Different-Phenotype (%) [7]: 3%
Population Mitotic Cells (%) [7]: 42%
Population Normal (%) [7]: 98%
Population Pyknosed Nuclei (%) [7]: 20%
Population Tubulin-Different-Phenotype (%) [7]: 30%
Total Cell Count [7]: 193
Population Apoptotic (%) [8]: 35%
Population Fragmented Nuclei (%) [8]: 18%
Population Healthy Nuclei (%) [8]: 66%
Population Hoechst High Intensity Objects (%) [8]: 2%
Population Mitochondria Different-Phenotype (%) [8]: 4%
Population Mitotic Cells (%) [8]: 64%
Population Normal (%) [8]: 97%
Population Pyknosed Nuclei (%) [8]: 15%
Population Tubulin-Different-Phenotype (%) [8]: 34%
Total Cell Count [8]: 113
Population Apoptotic (%) [9]: 62%
Population Fragmented Nuclei (%) [9]: 17%
Population Healthy Nuclei (%) [9]: 68%
Population Hoechst High Intensity Objects (%) [9]: 2%
Population Membrane Permeable-Phenotype (%) [9]: 0%
Population Mitochondria Different-Phenotype (%) [9]: 2%
Population Mitotic Cells (%) [9]: 37%
Population Normal (%) [9]: 97%
Population Pyknosed Nuclei (%) [9]: 14%
Population Tubulin-Different-Phenotype (%) [9]: 26%
Total Cell Count [9]: 189
Population Apoptotic (%) [10]: 23%
Population Fragmented Nuclei (%) [10]: 36%
Population Healthy Nuclei (%) [10]: 48%
Population Hoechst High Intensity Objects (%) [10]: 8%
Population Membrane Permeable-Phenotype (%) [10]: 9%
Population Mitochondria Different-Phenotype (%) [10]: 5%
Population Mitotic Cells (%) [10]: 76%
Population Normal (%) [10]: 91%
Population Tubulin-Different-Phenotype (%) [10]: 65%
Total Cell Count [10]: 125
Population Apoptotic (%) [11]: 45%
Population Fragmented Nuclei (%) [11]: 14%
Population Healthy Nuclei (%) [11]: 68%
Population Hoechst High Intensity Objects (%) [11]: 5%
Population Membrane Permeable-Phenotype (%) [11]: 1%
Population Mitochondria Different-Phenotype (%) [11]: 2%
Population Mitotic Cells (%) [11]: 54%
Population Normal (%) [11]: 94%
Population Pyknosed Nuclei (%) [11]: 16%
Population Tubulin-Different-Phenotype (%) [11]: 32%
Total Cell Count [11]: 198
Population Apoptotic (%) [12]: 27%
Population Fragmented Nuclei (%) [12]: 27%
Population Healthy Nuclei (%) [12]: 63%
Population Hoechst High Intensity Objects (%) [12]: 3%
Population Membrane Permeable-Phenotype (%) [12]: 2%
Population Mitotic Cells (%) [12]: 72%
Population Normal (%) [12]: 96%
Population Pyknosed Nuclei (%) [12]: 9%
Population Tubulin-Different-Phenotype (%) [12]: 28%
Total Cell Count [12]: 115
